Legend:
Progesterone receptor = biological target: T1, Progesterone receptor (Homo sapiens, UniProt P06401); assay: Displacement of [3H]progesterone from human Progesterone receptor
T1 sequence (P06401 whole entry): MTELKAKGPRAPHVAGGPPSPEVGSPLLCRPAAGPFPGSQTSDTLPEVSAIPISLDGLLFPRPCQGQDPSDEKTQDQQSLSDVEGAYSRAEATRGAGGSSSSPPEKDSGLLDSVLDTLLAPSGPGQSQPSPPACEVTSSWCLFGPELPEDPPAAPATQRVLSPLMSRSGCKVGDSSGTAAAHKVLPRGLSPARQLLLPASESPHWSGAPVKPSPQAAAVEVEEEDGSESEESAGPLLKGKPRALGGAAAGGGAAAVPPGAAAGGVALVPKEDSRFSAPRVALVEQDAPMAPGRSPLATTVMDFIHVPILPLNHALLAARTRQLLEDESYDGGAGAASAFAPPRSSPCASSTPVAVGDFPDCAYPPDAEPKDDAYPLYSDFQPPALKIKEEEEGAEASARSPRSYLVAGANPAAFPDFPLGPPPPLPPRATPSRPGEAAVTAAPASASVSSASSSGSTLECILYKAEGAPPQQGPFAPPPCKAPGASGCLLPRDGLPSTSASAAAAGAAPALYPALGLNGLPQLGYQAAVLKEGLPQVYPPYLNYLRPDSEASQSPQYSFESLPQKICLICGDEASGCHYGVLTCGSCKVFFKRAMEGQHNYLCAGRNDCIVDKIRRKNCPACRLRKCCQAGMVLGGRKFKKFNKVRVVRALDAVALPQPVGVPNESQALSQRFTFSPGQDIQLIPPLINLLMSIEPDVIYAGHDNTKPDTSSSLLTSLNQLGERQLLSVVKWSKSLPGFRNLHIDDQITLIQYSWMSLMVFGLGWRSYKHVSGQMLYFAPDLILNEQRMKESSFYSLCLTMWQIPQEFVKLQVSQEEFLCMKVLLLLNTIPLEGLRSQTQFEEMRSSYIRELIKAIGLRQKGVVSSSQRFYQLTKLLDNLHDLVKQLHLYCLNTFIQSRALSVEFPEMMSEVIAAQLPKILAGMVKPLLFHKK
Outline: (§1)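 Human steroid receptor (PR, MR, AR, ERα) binding measured by radioligand displacement, with IC50s determined in duplicate. Values without a range come from a single experiment, and values with a range are geometric means of repeat experiments.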

Estrogen receptor = biological target: T2, Estrogen receptor (Homo sapiens, UniProt P03372); assay: Displacement of [3H]estradiol from human estrogen receptor alpha; outline: as §1
T2 sequence (P03372 whole entry): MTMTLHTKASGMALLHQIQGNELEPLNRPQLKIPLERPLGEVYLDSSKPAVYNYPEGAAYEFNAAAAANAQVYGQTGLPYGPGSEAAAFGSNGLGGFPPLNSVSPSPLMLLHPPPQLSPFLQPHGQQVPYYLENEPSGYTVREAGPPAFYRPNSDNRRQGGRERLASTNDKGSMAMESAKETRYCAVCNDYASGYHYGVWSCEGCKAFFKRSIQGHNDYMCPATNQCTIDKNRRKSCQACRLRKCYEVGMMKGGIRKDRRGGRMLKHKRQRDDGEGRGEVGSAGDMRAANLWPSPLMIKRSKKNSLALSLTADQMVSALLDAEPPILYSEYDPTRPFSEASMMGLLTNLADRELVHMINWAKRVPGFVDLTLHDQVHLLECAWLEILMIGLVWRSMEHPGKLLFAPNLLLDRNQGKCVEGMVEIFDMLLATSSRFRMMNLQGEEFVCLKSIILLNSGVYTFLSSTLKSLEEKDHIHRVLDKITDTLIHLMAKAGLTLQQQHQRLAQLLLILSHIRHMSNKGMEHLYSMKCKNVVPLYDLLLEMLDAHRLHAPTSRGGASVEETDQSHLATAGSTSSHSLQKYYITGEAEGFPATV

Glucocorticoid receptor = biological target: T3, Glucocorticoid receptor (Homo sapiens, UniProt P04150); assay: Effect on human Glucocorticoid receptor (GR) in a whole cell assay to measure functional cellular GR-antagonism (GRAF)
T3 sequence (P04150 whole entry): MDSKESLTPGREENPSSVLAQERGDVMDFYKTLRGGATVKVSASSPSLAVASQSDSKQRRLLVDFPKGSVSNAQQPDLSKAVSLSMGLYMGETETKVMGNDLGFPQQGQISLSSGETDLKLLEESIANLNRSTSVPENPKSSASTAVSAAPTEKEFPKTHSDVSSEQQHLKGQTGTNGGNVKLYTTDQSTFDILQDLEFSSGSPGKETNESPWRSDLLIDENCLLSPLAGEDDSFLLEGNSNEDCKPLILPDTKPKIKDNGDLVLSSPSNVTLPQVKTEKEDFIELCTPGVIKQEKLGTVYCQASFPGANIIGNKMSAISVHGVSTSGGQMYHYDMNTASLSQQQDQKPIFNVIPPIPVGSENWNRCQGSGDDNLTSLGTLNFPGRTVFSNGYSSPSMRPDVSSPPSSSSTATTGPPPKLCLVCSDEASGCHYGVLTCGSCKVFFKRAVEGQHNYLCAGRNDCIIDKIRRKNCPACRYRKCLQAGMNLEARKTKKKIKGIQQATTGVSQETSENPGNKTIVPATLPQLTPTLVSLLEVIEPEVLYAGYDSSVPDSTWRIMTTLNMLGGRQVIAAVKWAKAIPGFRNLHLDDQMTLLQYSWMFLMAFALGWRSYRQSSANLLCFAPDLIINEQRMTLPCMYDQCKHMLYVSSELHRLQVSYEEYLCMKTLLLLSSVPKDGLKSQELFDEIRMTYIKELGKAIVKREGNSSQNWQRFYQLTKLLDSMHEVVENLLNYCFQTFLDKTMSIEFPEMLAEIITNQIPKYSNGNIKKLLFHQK

SMILES | IC50 (Progesterone receptor) [nM] | IC50 (Estrogen receptor) [nM] | IC50 (Glucocorticoid receptor) [nM]
COc1cccc2c1-c1ccc(NS(C)(=O)=O)cc1C(c1cccs1)O2 (stereo not drawn) | 450 | > 10000 | 66
COc1cccc2c1-c1ccc(NS(C)(=O)=O)cc1C(c1ccc(F)cc1)O2 (stereo not drawn) | 1160 | > 1000 | 
COc1cccc2c1-c1ccc(NS(C)(=O)=O)cc1C(c1ccc(C)cc1)O2 (stereo not drawn) | 673 | > 10000 | 

Further lines, results first:

IC50 (Progesterone receptor) [nM] | IC50 (Estrogen receptor) [nM] | IC50 (Glucocorticoid receptor) [nM] | SMILES
476 | > 10000 | 76 | COc1cccc2c1-c1ccc(NS(C)(=O)=O)cc1C(c1cccc(F)c1)O2 (stereo not drawn)
6900 | > 10000 | 308 | CCOc1cccc2c1-c1ccc(NS(C)(=O)=O)cc1C(c1ccccc1)O2 (stereo not drawn)

Reference: ChEMBL document CHEMBL1147539, “Synthesis and biological evaluation of novel, selective, nonsteroidal glucocorticoid receptor antagonists” (Bioorg Med Chem Lett, 2004)
